These results are taken from the EternaBench riboswitch data.

The data set concerns MS2 coat protein. Description: apparent Kd, MS2 coat protein; higher = weaker binding; RNA-MaP array; FMN 200 µM where present. The method, boiled down: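 On Illumina sequencing-chip clusters, designs were transcribed by stalled E. coli RNA polymerase and titrated with SNAP-549-labelled MS2 coat protein (0.7 or 1.5 nM, doubling to 3 µM), without and then with constant ligand, in 100 mM Tris-HCl pH 7.5, 80 mM KCl, 4 mM MgCl2, BSA, DTT, yeast tRNA and Tween-20. Apparent Kd is the median of filtered per-cluster curve fits to green signal normalised to red-channel RNA signal and control-cluster median Fmax.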

The mark [1] stands for this setting: designed as: ON switch for flavin mononucleotide, no ligand.
Where [2] appears, read: ligand present: flavin mononucleotide, designed as: ON switch for flavin mononucleotide.
Where [3] appears, read: designed as: OFF switch for flavin mononucleotide, no ligand.
The mark [4] stands for this setting: ligand present: flavin mononucleotide, designed as: OFF switch for flavin mononucleotide.

Turning to “AAUGUGUGUGGAGGAUAUAUAACAUGACAACAAACACAUACAUGAGGAUCACCCAUGUCCCAUGUAUAGAAGGCCAUAUAUAUA”, the “apparent Kd” value under setting [1] stood at 0.662 µM and the “apparent Kd” value under setting [2] is 0.618 µM.
For “AGCUAGUGAGGAUAUACAAGAAUAUAAACGAACAUAAAGGGACAUGAGGAUCACCCAUGUAGAAGGCACUAGCA”, the “apparent Kd” value by setting is: under setting [3], 0.0376 µM; under setting [4], 0.243 µM.
With “CACCGUUACGUAGGAUAUAGUACAUGAGGAUCACCCAUGUAAUAAAUGAGAAUUUCGGAUGUAUGCUAGAAGGACGAAAUCGGC”, the “apparent Kd” value is, setting by setting: under setting [3], 0.053 µM; under setting [4], 0.0491 µM.
Take “GCGUUACAUGAGGAUCACCCAUGUGAGGAUAUGGUGCGGUACUGUCCUGUCGCGUACUCCAGAAGGCACGGGUG”: the “apparent Kd” value amounted to 0.15 µM under setting [3] and 0.0853 µM under setting [4].
For “GCAGGUUAAGUCAGGAUAUACCUAUGGAUACAUAGGUAGAAGGGACAUGAGGAUCACCCAUGUUCCUCACCUGC” the same measures were 0.0156 µM and 0.0343 µM.
With “UGUUGUAUUACAGGAUAUCUAUGAUUUUGAUUUAGAGAAGGGUAUUCACAUGAGGAUCACCCAUGUAUAUACGAGGAAGUUGUG”, the “apparent Kd” value came to 0.0512 µM under setting [1] and 0.0544 µM under setting [2].
“UUUUAACAUGAGGAUCACCCAUGUGAGGAUAUCGAAAUUUAUAUUAAUAUUUAUAAUUCGAGAAGGCACAUUUU”: the “apparent Kd” value reads like this: under setting [3], 0.17 µM; under setting [4], 0.148 µM.
“CUGGUUGUCGUAGGAUAUGUAGGAUAUUCCUACAUGAGGAUCACCCAUGUUCGCAUGGAAGAAAGACAGAAGGACGAUGACCAU”: the “apparent Kd” value runs as follows: under setting [1], 1.19 µM; under setting [2], 0.0522 µM.
Take “CUUUUGUGAGGAUAUCAGUAGUAAUUAAAUAAAAUUACUACUGAGAAGGCACAUGAGGAUCACCCAUGUUCCUC”: the “apparent Kd” value by setting is: under setting [3], 0.0413 µM; under setting [4], 0.338 µM.
For “UAAUAAAACGAUCGGCGGUCCAUACAUGAGGAUCACCCAUGUAGAAGGGACUCUACAAAGUAGAGUCAGGAUAUACAAGAUCGA” the same measures were 0.00819 µM and 0.108 µM.
In the case of “GGGUACAUCGGAGGAUAUCAUGCAAAUACAUGAGGAUCACCCAUGUCGAUGGAGACAUCGGAGAUUGAGAAGGCCGAUGUACCG”, the “apparent Kd” value amounted to 0.0219 µM under setting [1] and 0.0055 µM under setting [2].
Regarding “UGUUUGUGAGGAUAUCCAAUAUAUGACAUGAGGAUCACCCAUGUUUCCACUCGUACCUCCGGAGAAGGCACUGCGU”, the “apparent Kd” value turned out to be 0.0291 µM under setting [3] and 0.026 µM under setting [4].
With “UUGUUGUAUGUAGGAUAUGCGUAUUAUUAUUAUGCAGAAGGACAUGAGGAUCACCCAUGUAUAUUAUUAUUAUAUGUUAUAUAU”, the “apparent Kd” value was found to be 0.0262 µM under setting [3] and 0.0363 µM under setting [4].
As for “UGUGCGUUGAUCUUAGAUCGGAGUACAUGAGGAUCACCCAUGUAGGAUAUUCAAAGACGCAGAUAGAAGAAGGACAUAGGUUUC”, the “apparent Kd” value is 0.00785 µM under setting [3] and 0.0116 µM under setting [4].
Taken in the same sequence, the figures for “AGGAAGUGAGGAUAUGCAGUGGCUUGUAGACGCAAGCACUUGUAGAAGGCACAUGAGGAUCACCCAUGUUUAAA” were 0.0308 µM and 0.0373 µM.
As to “GAAUUCGCAUGAGGAUAUGCACUCAUUUCAUGUGCAGAAGGUAUUUCAUUAGACAUGAGGAUCACCCAUGUAUUGGUCACUAAC”, the “apparent Kd” value is, setting by setting: under setting [1], 0.0215 µM; under setting [2], 0.0166 µM.
Consider “ACAUGAGGAUCACCCAUGUGAUGAUCUUCCAUGUCAUAUUUCAGAAGGCUCGCAUGUUUGAUGAGAGAGGAUAUGGAAUAUGCG”, for which the “apparent Kd” value came to 0.79 µM under setting [3] and 0.368 µM under setting [4].
Taken in the same sequence, the figures for “GGAUAGGACAGAGGAUAUACGUGCUAGAGAUACUAGCAAAAUUUCCUCACAUGAGGAUCACCCAUGUAGAAGGCCGUCCUAUCG” were 0.00602 µM and 0.0197 µM.
For “UUAAUUUUAUGAUAUUAUGACAUUAGAAGGCUGUACAUGUUGAUACAUGAGGAUCACCCAUGUAUAGAGGAUAUAGACAAUUUU” the same measures were 0.0324 µM and 0.0639 µM.
“GGAGGACGAAACAUGAGGAUCACCCAUGUGUUAUAAUUAAUAUAGGAUAUGUUUAUACUUUUUGGGCAGAAGGAUGAUAAUGCC”: the “apparent Kd” value came to 0.0196 µM under setting [1] and 0.0161 µM under setting [2].
As to “ACUGUCGCGUGAGGAUAUGGUCUGCAGUGCUGACCAGAAGGCAUGUCGAUAGACAUGAGGAUCACCCAUGUGGUUAGGGCGGCA”, the “apparent Kd” value under setting [1] was determined as 0.933 µM and the “apparent Kd” value under setting [2] amounted to 0.467 µM.
In the case of “UCCGCGCGCGUAGGAUAUACAUGAGGAUCACCCAUGUACCCAUAUGGCUUCCUGAAUCUUGCAAUGUAGAAGGACGCCCGUGGG”, the “apparent Kd” value was determined as 0.0358 µM under setting [3] and 0.0361 µM under setting [4].
For “CGAUGGCAUGUAGGAUAUCGAGCUCAAAGAGCUCGAGAAGGACAUGAGGAUCACCCAUGUGCACACAGACAGUGUGCGCUAUCG”, the “apparent Kd” value turned out to be 0.037 µM under setting [3] and 0.181 µM under setting [4].
For the sequence “CCCUCACAUGAGGAUCACCCAUGUCAGGAUAUUCGAACGGUGUGUUUUUGGCCAGUUGGAAGAAGGGACAUAAA”, the “apparent Kd” value under setting [3] amounted to 0.0297 µM and the “apparent Kd” value under setting [4] was found to be 0.117 µM.
As to “UUUUUUUACUAGGAUAUCGCCGCCGAAAGGCGGCGAGAAGGAGUAACAUGAGGAUCACCCAUGUGUCCUUUUUU”, the “apparent Kd” value by setting is: under setting [3], 0.022 µM; under setting [4], 0.0742 µM.
Taken in the same sequence, the figures for “UGUGCUAUGUAGAAGGCAGAUCUGAUUCAGAUCUGAGGAUAUACAUGAGGAUCACCCAUGUUAUGCACCAGCACGAGAGUGCAG” were 0.00917 µM and 0.024 µM.
“CAUCUGUCAGGAUAUAUGCGAGGGCCACGAAGCGGCCCUUCAUAGAAGGGACAUGAGGAUCACCCAUGUAGAUC”: the “apparent Kd” value was 0.461 µM under setting [3] and 0.31 µM under setting [4].
For the sequence “UUAUUAUAUGUAGGAUAUGCAUAUUAUUAUUAUGCAGAAGGACAUGAGGAUCACCCAUGUAUGUUAUUAUUAUAUAUUAUAUAU”, the “apparent Kd” value under setting [3] came to 0.0261 µM and the “apparent Kd” value under setting [4] came out at 0.0347 µM.
Taken in the same sequence, the figures for “GUCCUCUCUGAGGAUAUUAUCCGGUCCGAUUGAUAAGAAGGCAGUACAUGAGGAUCACCCAUGUGGGUUGUCUG” were 0.0626 µM and 0.17 µM.
For “GGAUAGGACAGAGGAUAUACGUGCUAGAGAUACUAGCAAAAUUUCCUAACAUGAGGAUCACCCAUGUAGAAGGCUGUCCUAUCG” the same measures were 0.00661 µM and 0.0133 µM.
For “AAGAAGUCAGGAUAUCCAGCUCGUCACUUGCGUGAUGAGUUGGAGAAGGGACAUGAGGAUCACCCAUGUAAAGU” the same measures were 0.0569 µM and 0.0555 µM.
Take “AUCAUUCGUGUAGGAUAUGCGUGGCGAAGCUAUGCAGAAGGACAUGAGGAUCACCCAUGUCUUUCUCGAGCUGUAGCUCGAGGA”: the “apparent Kd” value came to 0.0213 µM under setting [3] and 0.0922 µM under setting [4].
As to “CACGAUCAUGUAGGAUAUAUACUGGAAUACAGUAUAGAAGGACAUGAGGAUCACCCAUGUUAUGUGCCUCCAAGUAAGAUCGUG”, the “apparent Kd” value under setting [3] was 0.0177 µM and the “apparent Kd” value under setting [4] turned out to be 0.0232 µM.
For “UGCUGGCGAGGAUAUGCUCGGGAUGCUAGUCGCGCGGUUGCACAUGAGGAUCACCCAUGUAGAAGGUGUCUGUG” the same measures were 0.17 µM and 0.169 µM.
With “CUGAGGUCAGGAUAUGCAUGGCGGGACUUGCGUCGUGGCGUGGAGAAGGGACAUGAGGAUCACCCAUGUGGAGA”, the “apparent Kd” value runs as follows: under setting [3], 0.083 µM; under setting [4], 0.0811 µM.
Regarding “GCGUAACAUGAGGAUCACCCAUGUACCCGAGAAUUCGGGUCUAGAAGGGUGACCGGUCGUUUGGCACAGGAUAUAGACGUUGUG”, the “apparent Kd” value runs as follows: under setting [1], 0.0307 µM; under setting [2], 0.0113 µM.
Take “CAGGACAGAGGAUAUACAUAGAUACAGAUUCAUGUAGAACUACAUGAGGAUCACCCAUGUAGAAGGCUGACCUG”: the “apparent Kd” value under setting [3] was determined as 0.0285 µM and the “apparent Kd” value under setting [4] is 0.221 µM.
Taken in the same sequence, the figures for “AAUAAGGGAGGAUAUGCGGAACGGUUUGUUCUCAGUGAGGCACAUGAGGAUCACCCAUGUAGAAGGCCCGGCAA” were 0.0138 µM and 0.0931 µM.
For the sequence “AAACCGUAAAUGCGGGCAUGUACACAGGAUAUCCCGUGACAUGAGGAUCACCCAUGUAACACAUUGGAGAAGGGUGUUCACGUA”, the “apparent Kd” value was found to be 0.177 µM under setting [1] and 0.0196 µM under setting [2].
For the sequence “GCAGUGUCAGGAUAUAGUUCGAGUUCGGAAAUGAGCUUGAGCUAGAAGGGACAUGAGGAUCACCCAUGUGCUGU”, the “apparent Kd” value came out at 0.038 µM under setting [3] and 0.0832 µM under setting [4].
Taken in the same sequence, the figures for “AUCAGCUCGUCAGGAUAUACGUCACUGCGUCAGCAGUGUGGUAAGAUCACAUGAGGAUCACCCAUGUAGAAGGGACGAGCUGAG” were 0.0141 µM and 0.284 µM.
In the case of “CAAGGAUACUUAUAAGCUGACAAACCAGAAGGAUGAGCCUCUACAUGAGGAUCACCCAUGUGUUCGUAGGAUAUGGGUCGGAAG”, the “apparent Kd” value under setting [1] was 0.0113 µM and the “apparent Kd” value under setting [2] stood at 0.0315 µM.
For “GCUGCUAUCGCAGGAUAUUACAUGGGAAAUAAGACAUGAGGAUCACCCAUGUUAAAUAUCGUAAAUAAGAAGGGCGAUAGCAGC” the same measures were 0.27 µM and 0.475 µM.
For “UUGGACUUCGUAGGAUAUGUAGGAUAUUCCUACAUGAGGAUCACCCAUGUUGACAUGGAAGAAGGACAGAAGGACGAUGUCCAU” the same measures were 0.257 µM and 0.00412 µM.
In the case of “CCCUCACAUGAGGAUCACCCAUGUUAGGAUAUCUACCUGGAGCUUUGAUUAGCCCAACGGAGAAGGAACGUGCA”, the “apparent Kd” value by setting is: under setting [3], 0.019 µM; under setting [4], 0.0187 µM.
As for “UUACCUUAUGAGAAGGCGAUCAUGAAACAUGAUCGAGGAUAUCAUGUAAACAUGAGGAUCACCCAUGUAUGGGUAUUAUGGUAG”, the “apparent Kd” value is, setting by setting: under setting [1], 0.133 µM; under setting [2], 0.0325 µM.
Take “AGAAAACAUGAGGAUCACCCAUGUGAGGAUAUCGAUGUCCAAGGGCGGGUGCGGGACUCGAGAAGGCACUUGGA”: the “apparent Kd” value by setting is: under setting [3], 0.076 µM; under setting [4], 0.0643 µM.
For “CGGCGUAGCGUAAGGAUAUCGCGCGGUGUAAUUGUUGAGAAGGUACAUGAGGAUCACCCAUGUGGUCAGCCGGC”, the “apparent Kd” value reads like this: under setting [3], 0.04 µM; under setting [4], 0.04 µM.

Usually apparent Kd stands for the concentration giving half-maximal binding under the conditions of the assay.
